According to ChEMBL document CHEMBL3994637, “Broad spectrum anti-infective properties of benzisothiazolones and the parallels in their anti-bacterial and anti-fungal effects” (Bioorg Med Chem Lett, 2017):
≈ marks a conversion by molar mass, not a printed value.

How the values were obtained:
Staphylococcus aureus [1] = test: Antibacterial activity against methicillin-resistant Staphylococcus aureus ATCC 700699 by broth microdilution method; type: functional; details: Mu50
Sporothrix schenckii = test: Anti-fungal activity against Sporothrix schenckii after 48 hrs by broth microdilution method; type: functional
Candida parapsilosis = test: Anti-fungal activity against Candida parapsilosis ATCC 22019 after 48 hrs by broth microdilution method; type: functional; details: Lodderomyces parapsilosis, ATCC 22019, 48 h
Staphylococcus aureus [2] = test: Antibacterial activity against Staphylococcus aureus ATCC 29213 by broth microdilution method; type: functional
Staphylococcus aureus [3] = test: Antibacterial activity against Staphylococcus aureus ATCC 25923 by broth microdilution method; type: functional
Escherichia coli = test: Antibacterial activity against Escherichia coli ATCC 9637 by broth microdilution method; type: functional; details: W
In short: (§1)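 Bacteria were tested by the NCCLS method in Mueller Hinton broth, with gentamicin and norfloxacin as reference drugs.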

Aspergillus fumigatus = test: Anti-fungal activity against Aspergillus fumigatus after 48 hrs by broth microdilution method; type: functional
[4] = Cytotoxicity against monkey Vero C1008 cells after 72 hrs by MTT assay; type: cell-based; details: chlorocebus sabaeus
[5] = tested on: Trichophyton mentagrophytes; test: Anti-fungal activity against Trichophyton mentagrophytes after 48 hrs by broth microdilution method; type: functional
Pseudomonas aeruginosa = test: Antibacterial activity against Pseudomonas aeruginosa ATCC BAA-427 by broth microdilution method; type: functional; in short: as §1
Cryptococcus neoformans = test: Anti-fungal activity against Cryptococcus neoformans after 48 hrs by broth microdilution method; type: functional
Klebsiella pneumoniae = test: Antibacterial activity against Klebsiella pneumoniae ATCC 27736 by broth microdilution method; type: functional; in short: as §1
Candida albicans = test: Anti-fungal activity against Candida albicans after 48 hrs by broth microdilution method; type: functional
Plasmodium falciparum = test: Antimalarial activity against chloroquine-sensitive Plasmodium falciparum 3D7 after 72 hrs by SYBR Green-1 staining based fluorescence assay; type: functional; details: 3D7, 72 h
Staphylococcus aureus [6] = test: Antibacterial activity against gentamicin-resistant Staphylococcus aureus ATCC 33592 by broth microdilution method; type: functional
[7] = Selectivity index, ratio of CC50 for monkey Vero C1008 cells to IC50 for chloroquine-sensitive Plasmodium falciparum 3D7; type: toxicity; details: read-out: Ratio CC50/IC50

SMILES	MIC (Staphylococcus aureus [1]) [µg/mL]	IC50 (Sporothrix schenckii) [µg/mL]	MIC (Sporothrix schenckii) [µg/mL]	IC50 (Candida parapsilosis) [µg/mL]	MIC (Candida parapsilosis) [µg/mL]	IC50 (Staphylococcus aureus [2]) [µg/mL]	MIC (Staphylococcus aureus [2]) [µg/mL]	IC50 (Staphylococcus aureus [3]) [µg/mL]	MIC (Staphylococcus aureus [3]) [µg/mL]	IC50 (Escherichia coli) [µg/mL]	MIC (Escherichia coli) [µg/mL]	MIC (Aspergillus fumigatus) [µg/mL]	MIC [5] [µg/mL]	IC50 (Pseudomonas aeruginosa) [µg/mL]	MIC (Pseudomonas aeruginosa) [µg/mL]	IC50 (Cryptococcus neoformans) [µg/mL]	MIC (Cryptococcus neoformans) [µg/mL]	MIC (Klebsiella pneumoniae) [µg/mL]	MIC (Candida albicans) [µg/mL]	IC50 (Plasmodium falciparum) [nM]	also measured
COc1ccccc1-n1sc2ccccc2c1=O	1.07 (≈ 4.16 µM)	0.6 (≈ 2.33 µM)	4 (≈ 15.5 µM)	0.7 (≈ 2.72 µM)	3.2 (≈ 12.4 µM)	1.6 (≈ 6.22 µM)	2.4 (≈ 9.33 µM)	1 (≈ 3.89 µM)	2 (≈ 7.77 µM)	> 50	> 50	> 50	2.6 (≈ 10.1 µM)	> 50	> 50	0.9 (≈ 3.5 µM)	3.8 (≈ 14.8 µM)	> 50	7.2 (≈ 28 µM)	> 2000	IC50 (Aspergillus fumigatus): > 50 µg/mL; CC50 at 72 h [4]: 24.5 µM; IC50 [5]: 0.7 µg/mL (≈ 2.72 µM); IC50 (Klebsiella pneumoniae): > 50 µg/mL; IC50 (Candida albicans): 2.9 µg/mL (≈ 11.3 µM)
O=c1c2ccccc2sn1-c1ccccc1I	25 (≈ 70.8 µM)		25 (≈ 70.8 µM)		25 (≈ 70.8 µM)		12.5 (≈ 35.4 µM)		12.5 (≈ 35.4 µM)		> 50	50 (≈ 142 µM)	25 (≈ 70.8 µM)		> 50		25 (≈ 70.8 µM)	> 50	25 (≈ 70.8 µM)	> 2000	MIC (Staphylococcus aureus [6]): 12.5 µg/mL (≈ 35.4 µM)
O=c1c2ccccc2sn1C1CCCCC1	2.5 (≈ 10.7 µM)	0.4 (≈ 1.71 µM)	0.6 (≈ 2.57 µM)	0.7 (≈ 3 µM)	0.9 (≈ 3.86 µM)	4.6 (≈ 19.7 µM)	7.1 (≈ 30.4 µM)	6.8 (≈ 29.1 µM)	9.8 (≈ 42 µM)	> 50	> 50	3.7 (≈ 15.9 µM)	1 (≈ 4.29 µM)	> 50	> 50	1 (≈ 4.29 µM)	1.3 (≈ 5.57 µM)	> 50	0.5 (≈ 2.14 µM)	> 2000	IC50 (Staphylococcus aureus [1]): 1 µg/mL (≈ 4.29 µM); IC50 (Aspergillus fumigatus): 0.4 µg/mL (≈ 1.71 µM); IC50 [5]: 0.7 µg/mL (≈ 3 µM); IC50 (Klebsiella pneumoniae): > 50 µg/mL
O=c1c2ccccc2sn1CCn1sc2ccccc2c1=O	0.9 (≈ 2.74 µM)	2.3 (≈ 7 µM)	3.5 (≈ 10.7 µM)	> 50	> 50	0.3 (≈ 0.913 µM)	0.4 (≈ 1.22 µM)	4.1 (≈ 12.5 µM)	16.7 (≈ 50.8 µM)	> 50	> 50	12.5 (≈ 38.1 µM)	2.9 (≈ 8.83 µM)	> 50	> 50	1.4 (≈ 4.26 µM)	2.2 (≈ 6.7 µM)	> 50	1.54 (≈ 4.69 µM)	> 2000	IC50 (Staphylococcus aureus [1]): 0.4 µg/mL (≈ 1.22 µM); IC50 (Klebsiella pneumoniae): > 50 µg/mL; IC50 (Candida albicans): 1.51 µg/mL (≈ 4.6 µM)
COC(=O)[C@H](CC(C)C)n1sc2ccccc2c1=O	3.5 (≈ 12.5 µM)	2.9 (≈ 10.4 µM)	20.4 (≈ 73 µM)	2.4 (≈ 8.59 µM)	4.9 (≈ 17.5 µM)	2.7 (≈ 9.66 µM)	6.9 (≈ 24.7 µM)	2.1 (≈ 7.52 µM)	3.5 (≈ 12.5 µM)	> 50	> 50	> 50	11.4 (≈ 40.8 µM)	> 50	> 50	8.6 (≈ 30.8 µM)	10.5 (≈ 37.6 µM)	> 50	1.9 (≈ 6.8 µM)	> 2000	IC50 (Staphylococcus aureus [1]): 2.1 µg/mL (≈ 7.52 µM); IC50 [5]: 6.2 µg/mL (≈ 22.2 µM); IC50 (Klebsiella pneumoniae): > 50 µg/mL; IC50 (Candida albicans): 1.5 µg/mL (≈ 5.37 µM)
Cc1ccc(-n2sc3ccccc3c2=O)cc1	0.75 (≈ 3.11 µM)	0.9 (≈ 3.73 µM)	1 (≈ 4.14 µM)	0.4 (≈ 1.66 µM)	0.6 (≈ 2.49 µM)	0.6 (≈ 2.49 µM)	1 (≈ 4.14 µM)	0.6 (≈ 2.49 µM)	1.07 (≈ 4.43 µM)	> 50	> 50	13.3 (≈ 55.1 µM)	1.7 (≈ 7.04 µM)	> 50	> 50	1.2 (≈ 4.97 µM)	1.5 (≈ 6.22 µM)	> 50	2.4 (≈ 9.95 µM)	1660	IC50 (Aspergillus fumigatus): 4.1 µg/mL (≈ 17 µM); CC50 at 72 h [4]: 19.9 µM; IC50 (Klebsiella pneumoniae): > 50 µg/mL; IC50 (Candida albicans): 1.3 µg/mL (≈ 5.39 µM); selectivity ratio [7]: 12
O=c1c2ccccc2sn1-c1ccccc1Cl	12.5 (≈ 47.8 µM)		12.5 (≈ 47.8 µM)		25 (≈ 95.5 µM)		12.5 (≈ 47.8 µM)		25 (≈ 95.5 µM)		> 50	25 (≈ 95.5 µM)	12.5 (≈ 47.8 µM)		> 50		12.5 (≈ 47.8 µM)	> 50	25 (≈ 95.5 µM)	> 2000	MIC (Staphylococcus aureus [6]): 12.5 µg/mL (≈ 47.8 µM)
O=c1c2ccccc2sn1-c1cccc(F)c1	6.25 (≈ 25.5 µM)		12.5 (≈ 51 µM)		12.5 (≈ 51 µM)		12.5 (≈ 51 µM)		6.25 (≈ 25.5 µM)		> 50	25 (≈ 102 µM)	12.5 (≈ 51 µM)		> 50		12.5 (≈ 51 µM)	> 50	12.5 (≈ 51 µM)	> 2000	MIC (Staphylococcus aureus [6]): 6.25 µg/mL (≈ 25.5 µM)
COC(=O)[C@H](C)NC(=O)[C@H](C)n1sc2ccccc2c1=O	7.5 (≈ 24.3 µM)	> 50	> 50	> 50	> 50	3.5 (≈ 11.4 µM)	5.6 (≈ 18.2 µM)	3.6 (≈ 11.7 µM)	7.5 (≈ 24.3 µM)	> 50	> 50	> 50	> 50	> 50	> 50	> 50	> 50	> 50	> 50	> 2000	IC50 (Staphylococcus aureus [1]): 3.6 µg/mL (≈ 11.7 µM); IC50 (Aspergillus fumigatus): > 50 µg/mL; IC50 [5]: > 50 µg/mL; IC50 (Klebsiella pneumoniae): > 50 µg/mL; IC50 (Candida albicans): > 50 µg/mL
